# Compound activity deposited in PubChem BioAssay by several laboratories.
# ABCG2 inh = ABCG2 efflux pump inhibitors, primary screen, multiplex with ABCB1, IgMXP3 cells, flow cytometry; Broad substrate specificity ATP-binding cassette transporter ABCG2 (Homo sapiens), Q9UNQ0; JC-1 efflux; inhibition, % at 6.6 µM; 0.1% of 190,000 active; AID 1325, 2008;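 active = inhibition above 80%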;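 also: 0% = DMSO and 100% = nicardipine control wells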
# Target sequence (Q9UNQ0 whole entry, looked up): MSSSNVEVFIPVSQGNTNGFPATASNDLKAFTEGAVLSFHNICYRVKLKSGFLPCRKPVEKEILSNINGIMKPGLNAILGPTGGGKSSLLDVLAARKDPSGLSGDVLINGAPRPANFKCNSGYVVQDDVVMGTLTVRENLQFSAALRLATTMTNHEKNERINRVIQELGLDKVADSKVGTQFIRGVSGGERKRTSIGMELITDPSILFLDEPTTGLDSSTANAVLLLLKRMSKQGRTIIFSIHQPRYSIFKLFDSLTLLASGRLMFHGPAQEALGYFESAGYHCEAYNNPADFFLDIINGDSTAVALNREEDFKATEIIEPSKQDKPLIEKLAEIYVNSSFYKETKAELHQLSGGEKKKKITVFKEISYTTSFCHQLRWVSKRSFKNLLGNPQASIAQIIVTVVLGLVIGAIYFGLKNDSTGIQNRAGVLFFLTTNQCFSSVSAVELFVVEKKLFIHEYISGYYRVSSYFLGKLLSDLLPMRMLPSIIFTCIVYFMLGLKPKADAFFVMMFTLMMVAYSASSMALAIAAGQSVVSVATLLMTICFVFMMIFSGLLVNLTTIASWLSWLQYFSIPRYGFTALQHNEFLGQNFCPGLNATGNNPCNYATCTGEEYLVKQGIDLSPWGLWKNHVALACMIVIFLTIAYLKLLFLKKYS
#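 System: two drug-resistant human cell lines, ABCG2 and ABCB1; controls: nicardipine high and DMSO low controls; times: 10 min exposure at 25 °C with rotation, no wash; detection: flow cytometry of retained JC-1 fluorescence; read-out basis: percent efflux inhibition, scaled nicardipine 100% to DMSO 0%; doses: one concentration, 6.6 µM final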
# ROMK primary = ROMK potassium channel modulators, primary screen, cell-based, thallium flux, MLSMR library; B-score at 10 µM; 2% of 130,000 active; Tet-inducible ROMK, thallium flux fluorescence; actives lie on both sides; ATP-sensitive inward rectifier potassium channel 1 (Homo sapiens), P48048;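 active = signal ratio slope over the read window, or its plate-corrected B-score, at least 3 SD from the plate mean, either direction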;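 also: B-score of the F/F0 ratio slope over 7 to 12 s after thallium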
# Insulin prom up = insulin promoter activators in MIN6 cells, imaging, high-content screening, mouse beta cells; MIN6 insulin promoter-GFP reporter; stronger effect = higher value; AID 1625, 2009; 0.3% of 190,000 active; z-score at 5 µM;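 active = z-score above 3 at 5 µM with at least 500 cells counted in the well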
# SDO1 yeast rescue = growth rescue of sdo1-depleted yeast, primary screen, S. cerevisiae, bone marrow failure model; S. cerevisiae sdo1-depleted JHY4D growth rescue, OD600 30 h; stronger effect = higher value; pdr5 snq2 efflux-pump mutant strain; z-score at 10 µM; 0.21% of 140,000 active; AID 817, 2007;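 active = z-score above 3 at both the 24 hr and the 30 hr optical density reads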;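 also: z-score against mean and SD of all compound wells on the same plate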
# ABCB1 block = ABCB1 efflux pump inhibitors, primary screen, cell-based, multiplex, flow cytometry, ABCG2 counter-screen. CCRF-Adr cells, JC-1 efflux. 0.067% of 190,000 active. inhibition, % at 6.6 µM; in the data active = inhibition above about 40%;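 also: 0% = vehicle and 100% = reference inhibitor; higher value means more JC-1 retained so stronger ABCB1 efflux block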
# Autophagy mod = autophagy modulators in MEF cells, primary screen, imaging, high-content, MEF GFP-LC3; MEF GFP-LC3 puncta imaging; test concentration mostly 10 µM; 0.98% of 190,000 active; calls only at 10 µM (by protocol);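 active = percentage of spot-positive cells more than 3 SD above its plate mean, without a fluorescence outlier flag or 80% toxicity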;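 also: spot-positive cell cutoff set from DMSO-treated cells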
# * = called active by the depositor; i = inactive; nt = no result shown; + = active, no number. Only some compounds are listed: those with a hit (about 2.3% of all), similar ones and a draw of the others.
SMILES,ABCG2 inh,ROMK primary,Insulin prom up,SDO1 yeast rescue,ABCB1 block,Autophagy mod
OCCC1CN(C/C(Cl)=C/c2ccccc2)CCN1C1CCCC1 (stereo not drawn),0.5,-0.178,-0.47,nt,0.2,+
COc1ccc(CCN2CC(C(=O)Nc3cccc(C(C)=O)c3)CC2=O)cc1OC (stereo not drawn),2.7,-0.378,0.09,nt,-0.3,+
COc1ccc(C2=NOC(C(=O)NCc3cccs3)C2)cc1OC (stereo not drawn),19.4,0.92,-0.81,1.49,-0.2,i
O=C(OCc1ccc(Cl)cc1Cl)c1ccncc1,8.3,nt,0.23,-0.08,0.7,i
Clc1ccc(CNc2ccc(CNc3ncn[nH]3)cc2)c(Cl)c1,nt,-1.07,0.15,nt,nt,nt
CCCc1ccc(C(=O)NNc2ccccc2F)cc1,nt,nt,-0.27,nt,nt,nt
CN(C)CCOc1ccccc1-c1ccccc1,1.3,-0.471,0.78,0.81,0.5,i
Cn1c(-c2c(N)n(CCc3ccccc3)c3nc4ccccc4nc23)nc2ccccc21,2.9,-1.7,1.7,-1.04,1.3,+
Cc1[nH][nH]c(=O)c1C(c1c(C)[nH][nH]c1=O)c1cn(Cc2ccc(F)cc2)c2ccccc12,4.9,-4.76*,0.18,-1.62,1.1,i
CC(c1nc2ccccc2o1)N1C(=O)c2ccccc2C1=O (stereo not drawn),-0.9,-0.00029,nt,0.14,-0.3,i
O=C(Nc1cc(Cl)ccc1Cl)c1ccc(-c2ccccc2)cc1,1.1,nt,0.31,-0.95,-0.2,i
Cc1cc(N2CCN(Cc3nc(-c4ccc(Cl)cc4)oc3C)CC2)cc(C)n1,nt,nt,-0.79,nt,nt,nt
CN(C)c1nc(N)nc(/C(C#N)=C/C2CC3C=CC2C3)n1 (stereo not drawn),2.0,-2.33,3.05*,-1.98,0.1,i
Cc1ccccc1OCc1n[nH]c(=S)n1Cc1ccccc1,-4.7,-0.957,-0.04,-1.17,-1.3,+
Cn1c(-c2c(N)n(CCCc3ccccc3)c3nc4ccccc4nc23)nc2ccccc21,6.0,nt,0.57,-1.06,1.4,+
C=CCOc1ccc2nc(NC(=O)OC)[nH]c2c1,4.2,1.08,-1.69,0.52,0.2,+
CC(=O)c1ccc(Cc2ccc(C(C)=O)cc2)cc1,-1.7,-1.07,0.22,nt,-0.1,i
CSc1ncc(Cl)c(C(=O)Nc2cccc3ccccc23)n1,0.2,nt,0.21,-0.24,-0.1,i
Cc1cc(C)c(C)c(S(=O)(=O)N2CCN(C)CC2)c1C,0.6,0.525,-0.78,nt,0.2,+
CCOC(=O)N/N=C\c1ccc(OC(=O)c2ccc3c(c2)OCO3)cc1,3.5,-2.3,-0.55,nt,0.6,+
CCn1c2ccccc2c2cc(CN3CCN(Cc4cc(OC)ccc4O)CC3)ccc21,2.5,0.0977,0.41,nt,1.4,+
OCCC1CN(Cc2cnc(-c3cccc4ccccc34)nc2)CCN1C1CCCCC1 (stereo not drawn),-0.3,-0.193,nt,nt,0.1,+
O=C(C1CCCN(S(=O)(=O)c2ccccc2[N+](=O)[O-])C1)N1CCCC1 (stereo not drawn),-4.0,nt,0.55,0.55,0.8,i
COc1cc2c3nnc(-c4ccc(F)cc4)c-3cn(Cc3ccccc3)c2cc1OC,2.6,nt,nt,0.75,0.3,+
O=C(COC(=O)c1ccncc1)Nc1cc(Cl)c(Cl)cc1Cl,10.5,nt,nt,0.93,1.6,i
C/C(=N\NC(=O)C(c1ccccc1)c1ccccc1)c1ccccn1,7.4,-0.0359,-1.38,-2.34,2.4,+
O=C1NC(=O)C2(COC(c3ccccc3Cl)OC2)S1 (stereo not drawn),3.3,0,0.25,-0.3,0.2,i
COc1ccc(C(=O)c2sc3nc(C)cc(-c4cccs4)c3c2N)cc1OC,9.6,nt,2.55,-0.18,18.3,+
CCOC(=O)c1c(C)sc2c1N(C(=O)CCl)c1cc(Cl)ccc1S2,5.8,nt,0.07,-0.83,2.2,+
CC(C)c1nc(NCCO)c2nnn(Cc3ccccc3)c2n1,1.1,nt,-1.01,nt,0.3,i
